Assay results: ChEMBL document CHEMBL4402570, “Discovery and Optimization of Novel Pyrazolopyrimidines as Potent and Orally Bioavailable Allosteric HIV-1 Integrase Inhibitors” (J Med Chem, 2020)

Experiments:
[1] = tested on: Human immunodeficiency virus 1; experiment: Antiviral activity against HIV1 NL4-3 infected in human MT2 cells measured after 3 to 4 days by luciferase reporter gene assay; type: functional, organism-based
[2] = molecular target: Human immunodeficiency virus type 1 integrase (Human immunodeficiency virus 1, UniProt Q7ZJM1); experiment: Allosteric inhibition of [3H]-2-tert-butoxy-2-[2-methyl-4-(p-tolyl)-3-quinolyl]acetic acid binding to HIV1 integrase measured after 1 hr under dark condition by microbeta plate reader method
Sequence of Human immunodeficiency virus type 1 integrase (Q7ZJM1 whole entry): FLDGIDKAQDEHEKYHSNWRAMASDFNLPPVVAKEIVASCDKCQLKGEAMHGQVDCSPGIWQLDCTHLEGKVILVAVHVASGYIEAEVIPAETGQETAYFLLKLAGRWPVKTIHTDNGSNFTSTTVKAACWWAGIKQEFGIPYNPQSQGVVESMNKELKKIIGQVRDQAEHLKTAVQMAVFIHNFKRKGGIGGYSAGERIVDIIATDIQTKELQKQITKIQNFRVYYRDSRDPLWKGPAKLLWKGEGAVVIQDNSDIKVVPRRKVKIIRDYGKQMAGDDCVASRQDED
In short: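 Scintillation proximity displacement of tritiated LEDGF-site inhibitor from purified HIV-1 integrase (13 μM) premixed 1 h with PVT SPA beads (2 mg/mL); […]. Buffer 26 mM MOPS pH 7.0, 11 mM DTT, 100 mM NaCl, 20 mM MgCl2, 0.05% NP-40, 5% PEG-8000. Compounds 100 μM to 0.0512 nM, ten 5-fold dilutions. 1 h rocking, RT, dark; read after overnight; Ki derived.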

[3] = tested on: Human immunodeficiency virus 1; experiment: Antiviral activity against HIV1 NL4-3 infected in human MT2 cells measured after 3 to 4 days in presence of human serum albumin by luciferase reporter gene assay; type: functional, organism-based; details: Human immunodeficiency virus 1, NL4-3, MT2
[4] = Therapeutic index, ratio of CC50 for human MT2 cells to EC50 for HIV1 NL4-3 infected in human MT2 cells; type: toxicity, cell-based; details: read-out: Ratio CC50/EC50
[5] = tested on: Human immunodeficiency virus 1; experiment: Selectivity ratio of EC50 for HIV1 NL4-3 infected in human MT2 cells in presence of human serum albumin to EC50 for HIV1 NL4-3 infected in human MT2 cells in absence of human serum albumin; type: functional
[6] = Stability of the compound in human liver microsomes assessed as parent compound remaining at 0.5 uM measured after 10 mins in presence of NADPH by LC-MS/MS analysis; type: ADME, Microsome; details: read-out: Stability
In short: (§1)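 CYP-mediated turnover: 0.5 μM compound with human or rat liver microsomes (1 mg/mL) in 100 mM sodium phosphate pH 7.4, 6.6 mM MgCl2, 37 °C; started with NADPH, DMSO 0.014%. Samples quenched at 0 and 10 min; parent remaining by LC-MS/MS; duplicate.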

[7] = Permeability of the compound in pH 7.4 buffer at 100 uM measured after 4 hrs by sandwich-PAMPA; type: ADME; details: read-out: permeability
In short: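 Parallel artificial membrane permeability: compound at 100 μM in donor buffer pH 7.4, permeating to acceptor through artificial membrane over 4 h; donor, acceptor and t0 solutions read by UV plate reader; triplicate.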

[8] = Stability of the compound in rat liver microsomes assessed as parent compound remaining at 0.5 uM measured after 10 mins in presence of NADPH by LC-MS/MS analysis; type: ADME, Microsome; details: read-out: Stability; in short: as §1
[9] = Cytotoxicity against human MT2 cells measured after 4 days by XTT assay; type: cell-based
In short: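 MT-2 cell viability measured by XTT after 4 days of compound exposure, run in parallel with the antiviral assay; CC50 from n ≥ 2 determinations.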

[10] = Volume of distribution at steady state in Sprague-Dawley rat at 1 mg/kg, iv infusion for 10 mins or 5 mg/kg, po administered via gavage by LC-MS/MS analysis; type: ADME, organism-based; details: in vivo, read-out: Vdss
In short: (§2)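 Rats given iv via implanted venous cannula as 10 min infusion, or oral gavage after overnight fast; vehicle 10% dimethylacetamide/90% PEG400 for both routes. Plasma from venous-port blood, treated with CH3CN containing internal standard, analysed by LC-MS/MS; oral plasma levels followed 24 h after 5 mg/kg. Parameters by noncompartmental analysis of concentration-time data.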

[11] = Oral bioavailability in Sprague-Dawley rat at 5 mg/kg administered via gavage by LC-MS/MS analysis; type: ADME, organism-based; details: in vivo; in short: as §2
[12] = Cmax in Sprague-Dawley rat at 1 mg/kg, iv infusion for 10 mins or 5 mg/kg, po administered via gavage by LC-MS/MS analysis; type: ADME, organism-based; details: in vivo; in short: as §2
[13] = AUC (0 to 24 hrs) in Sprague-Dawley rat at 1 mg/kg, iv infusion for 10 mins or 5 mg/kg, po administered via gavage by LC-MS/MS analysis; type: ADME, organism-based; details: in vivo; in short: as §2
[14] = Clearance in Sprague-Dawley rat at 1 mg/kg, iv infusion for 10 mins or 5 mg/kg, po administered via gavage by LC-MS/MS analysis; type: ADME, organism-based; details: in vivo; in short: as §2
[15] = Half life in Sprague-Dawley rat at 1 mg/kg, iv infusion for 10 mins or 5 mg/kg, po administered via gavage by LC-MS/MS analysis; type: ADME, organism-based; details: in vivo; in short: as §2
[16] = Tmax in Sprague-Dawley rat at 1 mg/kg, iv infusion for 10 mins or 5 mg/kg, po administered via gavage by LC-MS/MS analysis; type: ADME, organism-based; details: in vivo; in short: as §2
[17] = tested on: Human immunodeficiency virus 1; experiment: Antiviral activity against HIV1 NL4-3 harboring G140S/Q148H mutant infected in human MT2 cells measured after 3 to 4 days by luciferase reporter gene assay; type: functional, organism-based; details: Human immunodeficiency virus 1, NL4-3, MT2
In short: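 MT-2 cells (RPMI 1640, 10% heat-inactivated FBS, 10 mM HEPES pH 7.55, 2 mM L-glutamine, penicillin/streptomycin) infected with titered NL4-3 Renilla luciferase reporter virus (luciferase replacing nef) carrying integrase G140S/Q148H, with serial compound dilutions from 10 mM DMSO stock, final DMSO 1%; luciferase read after 3–4 days; EC50 from median effect equation; n ≥ 2, some n = 1.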

[18] = Human immunodeficiency virus 1, NL4-3, MT2

Compound	EC50 [1, 18]	remaining at 10 min, 0.5 µM [6]	Papp at 4 h, 100 µM [7]	remaining at 10 min, 0.5 µM [8]	Ki [2]	other results
Cc1ccccc1-c1c(C(OC(C)(C)C)C(=O)O)c(C)nc2cc(-c3ccccc3)nn12 (centres undefined)	21000 nM	–	–	–	3400 nM	–
Cc1nc2cc(-c3cccc(-c4ccccc4)c3)nn2c(-c2cc(F)c3c(c2C)CCCO3)c1[C@H](OC(C)(C)C)C(=O)O	6 nM	78%	73.3 ×10⁻⁶ cm/s	96%	–	EC50 [3]: 110 nM; selectivity ratio [4]: 1100; Ratio EC50 [5]: 18; CC50 at 96 h [9]: 6590 nM
COc1ccccc1-c1cccc(-c2cc3nc(C)c([C@H](OC(C)(C)C)C(=O)O)c(-c4cc(F)c5c(c4C)CCCO5)n3n2)c1	6 nM	99%	76.5 ×10⁻⁶ cm/s	99%	–	Vd [10]: 1.8 L/kg; EC50 [3]: 30 nM; bioavailability [11]: 59%; Cmax [12]: 1110 nM; selectivity ratio [4]: 3920; AUC(0-t) [13]: 2.99 µM·h; clearance [14]: 28 mL/min/kg; half-life [15]: 3 h; Tmax [16]: 2.3 h; Ratio EC50 [5]: 5; CC50 at 96 h [9]: 23500 nM
Cc1nc2cc(-c3ccccc3)nn2c(-c2ccc3c(c2)CCCO3)c1C(OC(C)(C)C)C(=O)O (centres undefined)	490 nM	–	–	–	40 nM	–
COc1ccc(-c2cccc(-c3cc4nc(C)c([C@H](OC(C)(C)C)C(=O)O)c(-c5cc(F)c6c(c5C)CCCO6)n4n3)c2)cn1	5 nM	73%	51.4 ×10⁻⁶ cm/s	100%	–	EC50 [3]: 23 nM; selectivity ratio [4]: > 4600; Ratio EC50 [5]: 5; CC50 at 96 h [9]: > 23000 nM
Cc1ccc(-c2c(C(O)C(=O)O)c(C)nc3cc(-c4ccccc4)nn23)cc1 (centres undefined)	> 40000 nM	–	–	–	–	–
COc1ccc(-c2c(C(OC(C)(C)C)C(=O)O)c(C)nc3cc(-c4ccccc4)nn23)cc1 (centres undefined)	1700 nM	–	–	–	310 nM	–
Cc1nc2cc(-c3ccccc3)nn2c(-c2cc(F)c3c(c2C)CCCO3)c1C(OC(C)(C)C)C(=O)O (stereo in doubt; 15)	–	–	–	–	3400 nM	EC50 [1]: > 40000 nM
Cc1nc2cc(-c3ccccc3)nn2c(-c2cc(F)c3c(c2C)CCCO3)c1C(OC(C)(C)C)C(=O)O (racemic)	–	93%	21.8 ×10⁻⁶ cm/s	97%	170 nM	EC50 [17]: 119 nM; EC50 [1]: 210 nM
Cc1nc2cc(-c3cccc(Oc4ccccc4)c3)nn2c(-c2cc(F)c3c(c2C)CCCO3)c1C(OC(C)(C)C)C(=O)O (centres undefined)	60 nM	100%	47.2 ×10⁻⁶ cm/s	97%	–	–

The next lines start with results.

EC50 [1, 18]	remaining at 10 min, 0.5 µM [6]	Papp at 4 h, 100 µM [7]	remaining at 10 min, 0.5 µM [8]	Compound	Ki [2]	other results
> 40000 nM	–	–	–	Cc1cccc(-c2c(C(OC(C)(C)C)C(=O)O)c(C)nc3cc(-c4ccccc4)nn23)c1 (centres undefined)	4400 nM	–
60 nM	100%	37.5 ×10⁻⁶ cm/s	100%	Cc1nc2cc(-c3cccc(OCc4ccccc4)c3)nn2c(N2CCC(C)(C)CC2)c1C(OC(C)(C)C)C(=O)O (centres undefined)	–	–
16000 nM	–	–	–	CC(C)(C)OC(C(=O)O)c1ccccc1-c1ccccc1 (centres undefined)	67000 nM	CC50 at 96 h [9]: 127000 nM
> 40000 nM	–	–	–	Cc1ccc(Nc2c(C(OC(C)(C)C)C(=O)O)c(C)nc3cc(-c4ccccc4)nn23)cc1 (centres undefined)	> 40000 nM	–
> 40000 nM	–	–	–	Cc1nc2cc(-c3ccccc3)nn2c(-c2ccccc2)c1C(OC(C)(C)C)C(=O)O (centres undefined)	3700 nM	–
> 40000 nM	–	–	–	COc1ccccc1-c1c(C(OC(C)(C)C)C(=O)O)c(C)nc2cc(-c3ccccc3)nn12 (centres undefined)	> 40000 nM	–
550 nM	100%	70.3 ×10⁻⁶ cm/s	–	Cc1nc2cc(-c3ccccc3)nn2c(N2CCC(C)(C)CC2)c1C(OC(C)(C)C)C(=O)O (centres undefined)	60 nM	–
